Measured values taken from ChEMBL document CHEMBL5346886 (Eur J Med Chem, 2023).
≈ marks a conversion by molar mass, not a printed value. Calls of active or inactive are those of the source. No cut-off for these calls is given here.

Experiments:
[1] = Tmax in Sprague-Dawley rat at 25 mg/kg, po administered as single dose and measured at 0.25 to 24 hrs by LC-MS/MS analysis; type: ADME, organism-based; details: in vivo, time 0.25-24 hrs
[2] = tested on: Murine hepatitis virus; test: Antiviral activity against murine hepatitis virus-A59 infected in BALB/c mouse assessed as reduction in IFN-gamma production in liver at 70 mg/kg, po administered once daily one hour post infection and measured after 3 days by ELISA analysis; type: functional, organism-based; details: time 3.0 day
How it was run: (§1)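 MHV-A59 was inoculated intranasally into male BALB/c mice (30 μL, TCID50 = 10−7.125/100 μL), with oral dosing once daily from 1 hpi for four days. At 3 dpi, 0.1 g lung or liver from 4 mice per group was homogenized in 0.9 mL water at 4 °C and centrifuged. Supernatant IFN-β was read by ELISA; TNF-α, IFN-γ, IL-1β, IL-6 and CXCL10 by multi-analyte kit, with OD 450 nm against standards.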

[3] = Oral bioavailability in Sprague-Dawley rat at 25 mg/kg administered as single dose and measured at 0.25 to 24 hrs by LC-MS/MS analysis; type: ADME, organism-based; details: in vivo, time 0.25-24 hrs
[4] = tested on: Murine hepatitis virus; test: Antiviral activity against Murine hepatitis virus-A59 infected in mouse L929 cells assessed as reduction in viral copy pre-infected with cell for 1 hrs followed by compound addition and measured after 48 hrs in the presence of remdesivir by RT-qPCR analysis; type: functional, organism-based
How it was run: (§2)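 L929 cells in DMEM with 10% FBS were seeded for 24 h to 80% confluence and washed thrice with serum-free medium. Cells were infected with MHV-A59 at MOI 0.01 for 1 h at 37 °C, then compound was added, with DMSO as the blank control. After 48 h at 37 °C, cells and supernatants were taken for qRT-PCR of viral copies. Inhibition was calculated from copy number and fitted for EC50.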

[5] = tested on: Murine hepatitis virus; test: Antiviral activity against murine hepatitis virus-A59 infected in BALB/c mouse assessed as inhibition of viral replication in lungs at 70 mg/kg, po administered once daily one hour post infection and measured after 3 days by qRT-PCR analysis; type: functional, organism-based; details: time 3.0 day
How it was run: (§3)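 SPF male BALB/c mice aged 3–4 weeks were put under isoflurane and inoculated intranasally with 30 μL MHV-A59 (TCID50 = 10−7.125/100 μL) in PBS. Oral dosing once daily in 15% Cremophor EL/82.5% PBS/2.5% DMSO started at 1 hpi and ran for four days; groups had 12 mice. At 3 dpi, 4 mice per group were killed and lung and liver M-gene copies measured by qRT-PCR.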

[6] = tested on: Murine hepatitis virus; test: Antiviral activity against Murine hepatitis virus-A59 infected in mouse L929 cells assessed as reduction in viral copy upto 200 uM pre-infected with cell for 1 hrs followed by compound addition and measured after 48 hrs by RT-qPCR analysis; type: functional, organism-based; how it was run: as §2
[7] = Cmax in Sprague-Dawley rat at 5 mg/kg, iv administered as single dose and measured at 0.083 to 24 hrs by LC-MS/MS analysis; type: ADME, organism-based; parameters: dose 5 mg/kg, time 0.083-24 hrs, route iv; details: in vivo
[8] = tested on: Murine hepatitis virus; test: Antiviral activity against murine hepatitis virus-A59 infected in BALB/c mouse assessed as reduction in IFN-beta production in liver at 70 mg/kg, po administered once daily one hour post infection and measured after 3 days by ELISA analysis; type: functional, organism-based; details: time 3.0 day; how it was run: as §1
[9] = AUC (0 to infinity) in Sprague-Dawley rat at 5 mg/kg, iv administered as single dose and measured at 0.083 to 24 hrs by LC-MS/MS analysis; type: ADME, organism-based; parameters: time upper 24 hrs, dose 5 mg/kg, time lower 0.083 hrs, route iv; details: in vivo
[10] = Tmax in Sprague-Dawley rat at 5 mg/kg, iv administered as single dose and measured at 0.083 to 24 hrs by LC-MS/MS analysis; type: ADME, organism-based; details: in vivo, time 0.083-24 hrs
[11] = Cmax in Sprague-Dawley rat at 25 mg/kg, po administered as single dose and measured at 0.25 to 24 hrs by LC-MS/MS analysis; type: ADME, organism-based; parameters: dose 25 mg/kg, time 0.25-24 hrs, route po; details: in vivo
[12] = tested on: Murine hepatitis virus; test: Antiviral activity against murine hepatitis virus-A59 infected in BALB/c mouse assessed as inhibition of viral replication in liver at 70 mg/kg, po administered once daily one hour post infection and measured after 3 days by qRT-PCR analysis; type: functional, organism-based; details: time 3.0 day; how it was run: as §3
[13] = tested on: Murine hepatitis virus; test: Antiviral activity against murine hepatitis virus-A59 infected in BALB/c mouse assessed as reduction in IL-1beta production in liver at 70 mg/kg, po administered once daily one hour post infection and measured after 3 days by ELISA analysis; type: functional, organism-based; details: time 3.0 day; how it was run: as §1
[14] = AUC (0 to infinity) in Sprague-Dawley rat at 25 mg/kg, po administered as single dose and measured at 0.25 to 24 hrs by LC-MS/MS analysis; type: ADME, organism-based; parameters: time upper 24 hrs, time lower 0.25 hrs, dose 25 mg/kg, route po; details: in vivo
[15] = tested on: Murine hepatitis virus; test: Antiviral activity against murine hepatitis virus-A59 infected in BALB/c mouse assessed as reduction in CXCL10 production in liver at 70 mg/kg, po administered once daily one hour post infection and measured after 3 days by ELISA analysis; type: functional, organism-based; details: time 3.0 day; how it was run: as §1
[16] = tested on: Murine hepatitis virus; test: Antiviral activity against murine hepatitis virus-A59 infected in BALB/c mouse assessed as reduction in IL6 production in liver at 70 mg/kg, po administered once daily one hour post infection and measured after 3 days by ELISA analysis; type: functional, organism-based; details: time 3.0 day; how it was run: as §1
[17] = tested on: Murine hepatitis virus; test: Antiviral activity against murine hepatitis virus-A59 infected in BALB/c mouse assessed as reduction in TNF-alpha production in liver at 70 mg/kg, po administered once daily one hour post infection and measured after 3 days by ELISA analysis; type: functional, organism-based; details: time 3.0 day; how it was run: as §1
[18] = Solubility of the compound; type: physicochemical
[19] = tested on: Murine hepatitis virus; test: Antiviral activity against Murine hepatitis virus-A59 infected in mouse L929 cells assessed as reduction in viral copy pre-infected with cell for 1 hrs followed by compound addition and measured after 48 hrs by RT-qPCR analysis; type: functional, organism-based; details: Murine coronavirus
How it was run: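 L929 cells in DMEM with 10% FBS were washed serum-free at 80% confluence and infected with MHV-A59 at MOI 0.01 for 1 h at 37 °C. Compounds were added at 0.1–100 μmol/L, with DMSO as blank control. After 48 h at 37 °C, the viral M gene in supernatant was measured by qRT-PCR. Percent inhibition was derived from copy number and EC50 from curve fitting.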

[20] = Stability in human plasma assessed as half-life; type: ADME, cell-free
[21] = tested on: Murine hepatitis virus; test: Antiviral activity against murine hepatitis virus-A59 infected in BALB/c mouse assessed as inhibition of viral replication in lungs at 100 mg/kg, po administered once daily one hour post infection and measured after 3 days by qRT-PCR analysis; type: functional, organism-based; details: time 3.0 day; how it was run: as §3
[22] = tested on: Murine hepatitis virus; test: Antiviral activity against murine hepatitis virus-A59 infected in BALB/c mouse assessed as inhibition of viral replication in liver at 100 mg/kg, po administered once daily one hour post infection and measured after 3 days by qRT-PCR analysis; type: functional, organism-based; details: time 3.0 day; how it was run: as §3
[23] = tested on: Murine hepatitis virus; test: Antiviral activity against murine hepatitis virus-A59 infected in BALB/c mouse assessed as inhibition of viral titer in liver at 100 mg/kg, po administered once daily one hour post infection and measured after 3 days by qRT-PCR analysis; type: functional, organism-based; details: time 3.0 day; how it was run: as §3
[24] = MRT (0 to infinity) in Sprague-Dawley rat at 5 mg/kg, iv administered as single dose and measured at 0.083 to 24 hrs by LC-MS/MS analysis; type: ADME, organism-based; details: in vivo, time 0.083-24 hrs
[25] = tested on: Murine hepatitis virus; test: Antiviral activity against murine hepatitis virus-A59 infected in BALB/c mouse assessed as alleviation of interstitial pneumonia in lungs at 100 mg/kg, po administered once daily one hour post infection and measured after 3 days by H&E staining based analysis; type: functional, organism-based; details: time 3.0 day
How it was run: (§4)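 In male BALB/c mice (3–4 weeks), MHV-A59 was given intranasally (30 μL, TCID50 = 10−7.125/100 μL). Oral dosing once daily in a Cremophor EL/PBS/DMSO vehicle began at 1 hpi and lasted four days. At 3 dpi, lungs and livers from 4 mice per group were fixed in zinc formalin and paraffin-embedded. Sections of about 4 μm were stained with H&E and examined at 200× and 400×.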

[26] = tested on: Murine hepatitis virus; test: Antiviral activity against murine hepatitis virus-A59 infected in BALB/c mouse assessed as reduction in mortality at 100 mg/kg, po administered once daily one hour post infection and measured after 23 days; type: functional, organism-based; details: time 23.0 day
How it was run: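 After intranasal MHV-A59 inoculation (30 μL, TCID50 = 10−7.125/100 μL), 3–4-week-old male BALB/c mice received oral drug or vehicle once daily from 1 hpi for four days, 12 per group. The remaining mice were monitored daily for body weight, clinical signs and death until 23 dpi; survival curves were plotted.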

[27] = tested on: Murine hepatitis virus; test: Antiviral activity against murine hepatitis virus-A59 infected in BALB/c mouse assessed as alleviation of lymphocytes infiltration in lungs at 100 mg/kg, po administered once daily one hour post infection and measured after 3 days by H&E staining based analysis; type: functional, organism-based; details: time 3.0 day; how it was run: as §4
[28] = tested on: Murine hepatitis virus; test: Antiviral activity against murine hepatitis virus-A59 infected in BALB/c mouse assessed as alleviation of necrotic debris in lungs at 100 mg/kg, po administered once daily one hour post infection and measured after 3 days by H&E staining based analysis; type: functional, organism-based; details: time 3.0 day; how it was run: as §4
[29] = tested on: Murine hepatitis virus; test: Antiviral activity against murine hepatitis virus-A59 infected in BALB/c mouse assessed as alleviation of thickened alveolar septa in lungs at 100 mg/kg, po administered once daily one hour post infection and measured after 3 days by H&E staining based analysis; type: functional, organism-based; details: time 3.0 day; how it was run: as §4
[30] = MRT (0 to infinity) in Sprague-Dawley rat at 25 mg/kg, po administered as single dose and measured at 0.25 to 24 hrs by LC-MS/MS analysis; type: ADME, organism-based; details: in vivo, time 0.25-24 hrs
[31] = tested on: Murine hepatitis virus; test: Potency index, ratio of GS-441524 EC50 to test compound EC50 for antiviral activity against Murine hepatitis virus-A59 infected in mouse L929 cells assessed as reduction in viral copy pre-infected with cell for 1 hrs followed by compound addition and measured after 48 hrs by RT-qPCR analysis; type: functional

## CC(C)Cc1ccc(C(C)C(=O)O)cc1 (stereo not given) [IBUPROFEN]
[1]
  Tmax: 0.67 h
[2]
  Activity: inactive
[3]
  F: 78.42%
[4]
  Activity: inactive
[5]
  Activity: inactive
[6]
  Activity: inactive
[7]
  Cmax: 41.8 µM
[8]
  Activity: inactive
[9]
  AUC: 67.1 uM.hr/L
[10]
  Tmax: 1.8 min
[11]
  Cmax: 80.2 µM
[12]
  Activity: inactive
[13]
  Activity: inactive
[14]
  AUC: 263 uM.hr/L
[15]
  Activity: inactive
[16]
  Activity: inactive
[17]
  Activity: inactive

## COc1ccc2c(c1)c(CC(=O)OC[C@H]1O[C@@](C#N)(c3ccc4c(N)ncnn34)[C@H](O)[C@@H]1O)c(C)n2C(=O)c1ccc(Cl)cc1
[18]
  solubility: 0.1 µM (≈ 0.0631 µg/mL)
[19]
  EC50: 10.1 µM
[20]
  t1/2: 2.8345 h

## CC(C(=O)OC[C@H]1O[C@@](C#N)(c2ccc3c(N)ncnn23)[C@H](O)[C@@H]1O)c1cccc(C(=O)c2ccccc2)c1 (stereo not given in full)
[18]
  solubility: 1070 µM (≈ 566 µg/mL)
[19]
  EC50: 4.17 µM
[20]
  t1/2: 3.3197 h

## N#C[C@@]1(c2ccc3c(N)ncnn23)O[C@H](CO)C(O)C1O (single isomer, unassigned) [GS-441524]
[3]
  F: 60.31%
[21]
  Activity: Active
[22]
  Activity: Active
[23]
  Activity: Active
[24]
  MRT: 1.28 h
[7]
  Cmax: 5.67 µM
[19]
  EC50: 10 µM
[25]
  Activity: inactive
[26]
  Activity: Active
[27]
  Activity: inactive
[9]
  AUC: 7.51 uM.hr/L
[28]
  Activity: inactive
[11]
  Cmax: 7.75 µM
[14]
  AUC: 22.6 uM.hr/L
[29]
  Activity: inactive
[30]
  MRT: 3.16 h

## COc1ccc2cc([C@H](C)C(=O)OC[C@H]3O[C@@](C#N)(c4ccc5c(N)ncnn45)[C@H](O)[C@@H]3O)ccc2c1
[18]
  solubility: 155 µM (≈ 78 µg/mL)
[19]
  EC50: 8.65 µM
[20]
  t1/2: 3.0328 h

## N#C[C@@]1(c2ccc3c(N)ncnn23)O[C@H](COC(=O)Cc2ccccc2Nc2c(Cl)cccc2Cl)[C@@H](O)[C@H]1O
[18]
  solubility: 3.7 µM (≈ 2.11 µg/mL)
[19]
  EC50: 6.4 µM
[20]
  t1/2: 3.186 h

## CCC(CC)COC(=O)[C@H](C)N[P@](=O)(OC[C@H]1O[C@@](C#N)(c2ccc3c(N)ncnn23)[C@H](O)[C@@H]1O)Oc1ccccc1
[19]
  EC50: 1.82 µM

## CC(C(=O)OC[C@H]1O[C@@](C#N)(c2ccc3c(N)ncnn23)[C@H](O)[C@@H]1O)c1cccc(Oc2ccccc2)c1 (stereo not given in full)
[18]
  solubility: 29 µM (≈ 15 µg/mL)
[31]
  Ratio EC50: 8
[19]
  EC50: 1.27 µM
[20]
  t1/2: 2.8218 h
